Results: ChEMBL document CHEMBL4049456, “Identification of 4-(Aminomethyl)-6-(trifluoromethyl)-2-(phenoxy)pyridine Derivatives as Potent, Selective, and Orally Efficacious Inhibitors of the Copper-Dependent Amine Oxidase, Lysyl Oxidase-Like 2 (LOXL2)” (J Med Chem, 2017)
pIC50: −log10 of the molar value.

Experiments:
[1] = target: T1, Lysyl oxidase homolog 2 (Homo sapiens) (UniProt Q9Y4K0); assay: Irreversible inhibition of human LOXL2 assessed as reduction of H2O2 production from oxidative deamination of DAP at 1000 times IC50 preincubated for 2 hrs followed by compound washout and subsequent incubation for 2 hrs prior to substrate addition measured every 2 mins for 40 mins by amplex red reagent-based fluorescence assay relative to control
T1 sequence (whole entry): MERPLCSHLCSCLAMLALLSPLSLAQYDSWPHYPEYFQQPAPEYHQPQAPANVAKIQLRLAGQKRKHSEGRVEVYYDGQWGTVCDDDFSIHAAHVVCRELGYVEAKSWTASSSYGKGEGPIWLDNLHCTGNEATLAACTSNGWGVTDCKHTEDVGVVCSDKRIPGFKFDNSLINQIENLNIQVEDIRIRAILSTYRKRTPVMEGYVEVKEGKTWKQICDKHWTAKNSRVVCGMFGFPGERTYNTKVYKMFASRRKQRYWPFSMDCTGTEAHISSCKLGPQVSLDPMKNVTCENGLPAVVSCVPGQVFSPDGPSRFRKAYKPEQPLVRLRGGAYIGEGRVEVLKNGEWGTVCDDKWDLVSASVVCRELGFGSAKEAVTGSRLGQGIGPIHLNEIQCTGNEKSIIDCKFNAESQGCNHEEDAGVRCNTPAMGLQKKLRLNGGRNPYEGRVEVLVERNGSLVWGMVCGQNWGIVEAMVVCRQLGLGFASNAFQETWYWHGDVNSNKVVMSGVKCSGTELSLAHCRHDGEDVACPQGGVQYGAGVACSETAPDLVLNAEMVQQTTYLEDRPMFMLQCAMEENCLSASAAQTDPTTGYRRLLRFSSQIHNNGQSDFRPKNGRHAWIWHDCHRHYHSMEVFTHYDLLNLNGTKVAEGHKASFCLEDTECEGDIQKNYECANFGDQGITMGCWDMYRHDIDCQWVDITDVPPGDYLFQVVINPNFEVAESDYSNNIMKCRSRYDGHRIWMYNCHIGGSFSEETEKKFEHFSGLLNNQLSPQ
Summary of the method: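 Wells were washed repeatedly with PBS and equilibrated for 2 h. Recovered activity was then compared with nonwashed controls.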

[2] = target: T2, Lysyl oxidase homolog 2 (Homo sapiens, UniProt Q9Y4K0); assay: Inhibition of human LOXL2 expressed in CHO cells assessed as reduction of H2O2 production from oxidative deamination of DAP preincubated for 2 hrs followed by substrate addition measured every 2 mins for 1 hr by amplex red reagent-based fluorescence assay; type: cell-based
T2 sequence (Q9Y4K0 whole entry): T1 sequence (whole entry)

[3] = target: T3, Diamine oxidase [copper-containing] (Homo sapiens) (UniProt P19801); assay: Inhibition of recombinant human DAO assessed as reduction of H2O2 production from oxidative deamination of DAP at 10 uM preincubated for 2 hrs followed by substrate addition measured every 2 mins for 1 hr by amplex red reagent-based fluorescence assay
T3 sequence (whole entry): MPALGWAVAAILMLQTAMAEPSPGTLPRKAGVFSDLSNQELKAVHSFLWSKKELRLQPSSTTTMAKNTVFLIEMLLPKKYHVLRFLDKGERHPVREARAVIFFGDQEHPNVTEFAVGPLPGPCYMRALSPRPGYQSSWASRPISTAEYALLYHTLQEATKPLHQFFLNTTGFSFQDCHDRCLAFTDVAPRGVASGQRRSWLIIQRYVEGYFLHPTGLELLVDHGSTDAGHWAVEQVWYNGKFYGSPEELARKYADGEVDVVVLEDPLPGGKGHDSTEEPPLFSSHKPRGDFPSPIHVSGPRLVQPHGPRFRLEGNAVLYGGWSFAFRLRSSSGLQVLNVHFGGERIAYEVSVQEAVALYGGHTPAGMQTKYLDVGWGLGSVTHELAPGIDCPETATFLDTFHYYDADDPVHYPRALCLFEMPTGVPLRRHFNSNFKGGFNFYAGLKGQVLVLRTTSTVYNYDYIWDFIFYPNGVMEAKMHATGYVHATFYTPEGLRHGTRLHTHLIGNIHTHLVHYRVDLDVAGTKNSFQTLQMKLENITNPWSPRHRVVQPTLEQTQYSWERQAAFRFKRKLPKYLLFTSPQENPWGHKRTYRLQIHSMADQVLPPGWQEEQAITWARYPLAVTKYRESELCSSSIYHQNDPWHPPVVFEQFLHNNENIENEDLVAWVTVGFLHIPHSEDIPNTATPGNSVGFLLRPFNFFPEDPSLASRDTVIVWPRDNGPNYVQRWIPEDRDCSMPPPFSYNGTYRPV
Summary of the method: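 Purified recombinant human DAO was preincubated with compound for 2 h and DAP used as substrate. Percent inhibition was calculated against vehicle and enzyme-free controls.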

[4] = target: T2, Lysyl oxidase homolog 2; assay: (§1) Inhibition of recombinant human LOXL2 expressed in human whole blood assessed as reduction of H2O2 production from oxidative deamination of DAP preincubated for 2 hrs followed by substrate addition measured every 2 mins for 1 hr by amplex red reagent-based fluorescence assay
[5] = target: T1, Lysyl oxidase homolog 2 (Homo sapiens); assay: as §1
[6] = test system: Mus musculus; assay: Toxicity in C57BL/6 mouse assessed as mortality at 3 to 60 mg/kg, po qd administered 15 days starting 1 day prior to bleomycin instillation; type: organism-based; settings: in vivo
Summary of the method: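 Male C57BL/6 mice, 6 to 7 weeks old. Lung fibrosis induced by a single oropharyngeal bleomycin dose (1.5 U/kg). Compound given orally once daily at 3, 10, 30 or 60 mg/kg for 15 days, starting 1 day before bleomycin. Mortality and body weight loss monitored; lungs taken at day 14 post-bleomycin.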

[7] = target: T1, Lysyl oxidase homolog 2 (Homo sapiens); assay: Irreversible inhibition of human LOXL2 assessed as catalytic activity preincubated for 2 hrs followed by substrate addition measured every 2 mins for 1 hr by amplex red reagent-based fluorescence assay relative to control; set-up: concentration or dose not given beside the values

Structure (SMILES): Cl.NCc1cc(Oc2cccc(C(=O)N3C[C@@H](O)[C@H](F)C3)c2)nc(C(F)(F)F)c1 (racemic)
- inhibition [1]: 77%
- pIC50 [2]: 7.11
- inhibition [3]: < 10%
- pIC50 [4]: 6.06
- IC90 [5]: 5400 nM
- Activity [6]: Non-Toxic
- inhibition [7]: 97%
